Among the data in ChEMBL document CHEMBL4706503, “A novel pipeline of 2-(benzenesulfonamide)-N-(4-hydroxyphenyl) acetamide analgesics that lack hepatotoxicity and retain antipyresis” (Eur J Med Chem, 2020) are Activity values, retold here.

Data set [1] in a line: Hepatotoxicity in CD1 mouse assessed as increase in serum alkaline phosphatase level at 600 mg/kg, po measured after 12 hrs. In kind it is toxicity, organism-based. As to conditions: in vivo. Put shortly: (§1)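 Male CD1 mice fasted 15 h, given 600 mg/kg po, then fed ad libitum for 12 h. Whole blood taken by transcardial perfusion under 5% isoflurane, without anticoagulant, clotted 0.5 h at 25 °C, spun 1000 g 5 min at 4 °C. Serum stored at −80 °C, then assayed with commercial kits. n = 5 mice per compound; vehicle 0.9% NaCl.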

Data set [2] can be described thus: Hepatotoxicity in CD1 mouse assessed as increase in serum aspartate aminotransferase level at 600 mg/kg, po measured after 12 hrs. In kind it is toxicity, organism-based. As to conditions: in vivo. Put shortly:
as §1

Data set [3] is described as follows: Renal toxicity in CD1 mouse assessed as increase in serum creatinine level at 600 mg/kg, po measured after 12 hrs. As to conditions: in vivo. In kind it is organism-based. Put shortly:
as §1

The next data set relates to Hepatocyte. Description: Hepatotoxicity in primary human hepatocytes assessed as increase in lactate dehydrogenase release at 500 to 1000 uM measured after 3 to 12 hrs by fluorescence based analysis.
Data set [4] in a line: Hepatotoxicity in CD1 mouse assessed as increase in serum alanine aminotransferase level at 600 mg/kg, po measured after 12 hrs. In kind it is toxicity, organism-based. As to conditions: in vivo. Put shortly: as §1

For `O=C(CNS(=O)(=O)c1ccccc1C(=O)NCCN1CCCC1)Nc1ccc(O)cc1`, the Activity result (in data set [1]; in data set [2]; in data set [3]; in the data set on Hepatocyte; in data set [4]) was “Non-Toxic” throughout.

With `O=C(CNS(=O)(=O)c1ccccc1C(=O)N1CCOCC1)Nc1ccc(O)cc1`, the Activity entry with Hepatocyte is given as “Non-Toxic”.

In the case of `COc1ccc(CNC(=O)c2ccccc2S(=O)(=O)NCC(=O)Nc2ccc(O)cc2)cc1`, the Activity result was “Non-Toxic” in data set [1]; “Non-Toxic” in data set [2]; “Non-Toxic” in data set [3]; “Toxic” in the data set on Hepatocyte; “Non-Toxic” in data set [4].

As to `O=C(CNS(=O)(=O)c1ccccc1C(=O)NCc1cccc(Cl)c1)Nc1ccc(O)cc1`, the Activity result in data set [1] was “Non-Toxic”; in data set [2], “Non-Toxic”; in data set [3], “Non-Toxic”; in the data set on Hepatocyte, “Toxic”; in data set [4], “Non-Toxic”.

`CCCCNC(=O)c1ccccc1S(=O)(=O)NCC(=O)Nc1ccc(O)cc1`: the Activity result is “Non-Toxic” in data set [1]; “Non-Toxic” in data set [2]; “Non-Toxic” in data set [3]; “Toxic” in the data set with Hepatocyte; “Non-Toxic” in data set [4].

Take `CC(C)NC(=O)c1ccccc1S(=O)(=O)NCC(=O)Nc1ccc(O)cc1`: the Activity entry in the data set with Hepatocyte was “Toxic”.

Turning to `O=C(CNS(=O)(=O)c1ccccc1C(=O)NCc1ccc([N+](=O)[O-])cc1)Nc1ccc(O)cc1`, the Activity entry (in data set [1]; in data set [2]; in data set [3]; with Hepatocyte; in data set [4]) was “Non-Toxic” each time.

Take `Cc1ccc(CNC(=O)c2ccccc2S(=O)(=O)NCC(=O)Nc2ccc(O)cc2)cc1`: the Activity result in data set [1] is listed as “Non-Toxic”; in data set [2], “Non-Toxic”; in data set [3], “Non-Toxic”; with Hepatocyte it was “Toxic”; in data set [4], “Non-Toxic”.

Take `O=C(CNS(=O)(=O)c1ccccc1C(=O)NCc1ccccn1)Nc1ccc(O)cc1`: the Activity result in data set [1] is “Non-Toxic”; in data set [2] it was “Non-Toxic”; in data set [3], “Non-Toxic”; in the data set with Hepatocyte, “Toxic”; in data set [4], “Non-Toxic”.

Regarding `O=C(CNS(=O)(=O)c1ccccc1C(=O)NC1CCCC1)Nc1ccc(O)cc1`, the Activity result in data set [1] is “Non-Toxic”; in data set [2] it was “Non-Toxic”; in data set [3], “Non-Toxic”; in the data set with Hepatocyte it was “Toxic”; in data set [4], “Non-Toxic”.

As to `O=C(CNS(=O)(=O)c1ccccc1C(=O)NCc1ccccc1)Nc1ccc(O)cc1`, in the data set on Hepatocyte, the Activity result is on record as “Toxic”.

Turning to `CC(C)CNC(=O)c1ccccc1S(=O)(=O)NCC(=O)Nc1ccc(O)cc1`, the Activity result in data set [1] is “Non-Toxic”; in data set [2], “Non-Toxic”; in data set [3], “Non-Toxic”; in the data set on Hepatocyte, “Toxic”; in data set [4] it was “Non-Toxic”.

For `CN(C)C(=O)c1ccccc1S(=O)(=O)NCC(=O)Nc1ccc(O)cc1`, the Activity entry is on record as “Non-Toxic” in data set [1]; “Non-Toxic” in data set [2]; “Non-Toxic” in data set [3]; “Toxic” in the data set on Hepatocyte; “Non-Toxic” in data set [4].

In the case of `NC(=O)c1ccccc1S(=O)(=O)NCC(=O)Nc1ccc(O)cc1`, the Activity entry with Hepatocyte was “Toxic”.

In the case of `O=C(CNS(=O)(=O)c1ccccc1C(=O)N1CCN(Cc2ccccc2)CC1)Nc1ccc(O)cc1`, the Activity entry in the data set on Hepatocyte is reported as “Toxic”.

For the compound `O=C(CNS(=O)(=O)c1ccccc1C(=O)NCCc1ccccc1)Nc1ccc(O)cc1`, in the data set with Hepatocyte, the Activity result is recorded as “Toxic”.
